How the values were obtained:
HL-60 = experiment: Antiproliferative activity against human HL60 cells after 72 hrs by MTT assay; format: functional, cell-based; conditions: HL-60, 72 h
Procedure, shortened: (§1)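 MTT assay with 72 h exposure to graded concentrations in triplicate. MTT solution then DMSO were added, followed by 10 min at room temperature, with absorbance read at 490 nm. IC50 is reported as the mean of three independent experiments. 5-FU served as positive control.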

PC-3 = experiment: Antiproliferative activity against human PC3 cells after 72 hrs by MTT assay; format: functional, cell-based; conditions: PC-3, 72 h; procedure, shortened: as §1
Bel-7402 = experiment: Antiproliferative activity against human Bel7402 cells after 72 hrs by MTT assay; format: functional, cell-based; conditions: Bel-7402, 72 h; procedure, shortened: as §1
Bel7402/5-FU = experiment: Antiproliferative activity against human Bel7402/5-FU cells after 72 hrs by MTT assay; format: functional, cell-based; procedure, shortened: as §1
L02 = experiment: Antiproliferative activity against human LO2 cells after 72 hrs by MTT assay; format: cell-based; conditions: L02, 72 h; procedure, shortened: as §1
[1] = Selectivity index, ratio of IC50 for human LO2 cells to IC50 for human Bel7402 cells; format: toxicity; conditions: LO2 cells versus Bel7402 cells, read-out: Ratio IC50
Procedure, shortened: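 SI was calculated as IC50 in L-02 normal liver cells divided by IC50 in Bel-7402 cells, both from the 72 h MTT assay.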

Compound | IC50 (HL-60) [µM] | IC50 (PC-3) [µM] | IC50 (Bel-7402) [nM] | IC50 (Bel7402/5-FU) [µM] | IC50 (L02) [µM] | selectivity ratio [1]
C=C1C(=O)[C@]23[C@H](O)[C@H]1CC[C@H]2[C@@]12CO[C@]3(O)[C@@H](O)[C@@H]1C(C)(C)CC[C@@H]2O [ORIDONIN] | 14.3 | 11 | 7360 | 10.5 | 18.9 | 2.6
C=C1C(=O)[C@@]23C(=O)O[C@H]4CCC(C)(C)[C@H]5[C@H](O)OC[C@@]45[C@@H]2CC[C@@H]1[C@H]3OC(=O)CCCc1ccc(N(CCCl)CCCl)cc1 | 6.35 | 7.32 | 2080 | 8.49 | 69.9 | 33.6
C=C1C(=O)[C@@]23C(=O)O[C@H]4CCC(C)(C)[C@H]5C(=O)OC[C@@]45[C@@H]2CC[C@@H]1[C@H]3OC(=O)c1ccc(N(CCCl)CCCl)cc1 | 5.57 | 7.03 | 1600 | 2.9 | 62.8 | 39.3

Reference: ChEMBL document CHEMBL4229335 (Eur J Med Chem, 2018)
